Compound activity (PubChem BioAssay)
An excerpt weighted towards active compounds, which were near 4% of everything screened.
SENP1 inh = blocks the human SENP1 SUMO protease catalytic domain; Q9P0U3; recombinant SENP1 catalytic domain, CyPet-SUMO1-YPet FRET cleavage; inhibition, % at 10 µM; hit rate 0.21% among 360,000; AID 624204;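 active means inhibition at least 30% at 10 µM, raw YFP signal under a set limit, fluorescence ratio 0.5 to 1.5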
Target sequence (Q9P0U3 419-644 limits assumed): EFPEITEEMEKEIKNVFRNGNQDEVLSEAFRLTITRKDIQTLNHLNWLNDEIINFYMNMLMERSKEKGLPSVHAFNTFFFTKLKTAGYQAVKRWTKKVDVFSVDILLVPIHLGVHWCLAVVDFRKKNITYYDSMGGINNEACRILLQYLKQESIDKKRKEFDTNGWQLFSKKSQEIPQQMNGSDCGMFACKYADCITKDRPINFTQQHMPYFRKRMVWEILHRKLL
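material = recombinant human SENP1 catalytic domain, His6-tagged | quantity = 20 pM enzyme | reagent = 25 nM SUMO1 FRET substrate | compound dosing = 10 µM single point, 0.5% DMSO | timing = 50 min enzyme reaction, room temperature, light-protected | detection = FRET, CFP and YFP emission | control set = no-enzyme low, enzyme-DMSO high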
Arr AP2 block = inhibitors of human beta-arrestin and AP2 interaction; FITC-arrestin peptide / GST-AP2 beads, flow cytometry; AP2 beta2 appendage carries R879A mutation; inhibition, % at 10 µM; hit rate 0.31% among 340,000; AID 504490;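 active means inhibition above a set limit, near 3 SD of compounds lacking own fluorescence, cut at about 54% in these data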
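System: GST-AP2 R879A bound to glutathione beads, E. coli-expressed. Also added: 50 nM FITC-arrestin peptide. Schedule: compound with beads 12 min RT, then probe 1 h RT. Signal: bead flow cytometry, FITC channel. Read-out basis: percent response.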
H9c2 protect = myocardial damage modulation in H9c2 cells. H9c2 cardiomyocytes, H2O2 injury protection, ATPLite, 2 h. protection from H2O2 cell death, % at 20 µM. hit rate 0.63% among 360,000;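 active means compounds giving at least 50% protection of heart cells from peroxide-induced death in the single-dose screen, raw or plate-pattern-corrected value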
GRIN3A LBD mod = modulators (binders) of human NR3A ligand-binding domain | NR3A LBD differential scanning fluorimetry, Tm shift; 0% = protein alone, 100% = glycine-bound protein | hit rate 2.5% among 340,000 | Tm shift relative to glycine control, % at 25 µM | AID 1259313;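 active means melting temperature shift of at least 10% of the positive control shift, at one fixed dose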
iPSC survival up = enhancers of human iPSC single-cell survival; hiPSC single-cell survival, ATPlite luminescence; 100% = ROCK inhibitor wells, 0% = DMSO; survival enhancement, % at 20 µM; hit rate 0.044% among 360,000; in the data active means survival enhancement above about 18%;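 further: cells exposed to compounds for 16 hours before the ATP read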
FAS-TE inh = inhibitors of human fatty acid synthase thioesterase domain. P49327. inhibition, % at 15 µM. AID 602261. hit rate 0.67% among 360,000. recombinant FAS-TE, OMFH fluorogenic substrate, fluorescence endpoint;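 active means compounds whose normalised, plate-corrected inhibition of enzyme fluorescence in the single-dose primary screen is 50% or more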
Hits are given with their value; 0 = inactive; - = not tested or not shown.

SMILES	SENP1 inh	Arr AP2 block	H9c2 protect	GRIN3A LBD mod	iPSC survival up	FAS-TE inh
CC(C)c1nnc(NC(=O)CCC(=O)NC2CCCc3ccccc32)s1 (stereo not drawn)	0	0	0	11	0	0
O=[N+]([O-])c1c(NCCCO)cc(SCc2ccco2)c2nonc12	0	0	0	0	0	0
CCOc1ccc(-c2c(C(=O)N/N=C/c3ccc(OC(C)C)cc3)nnn2-c2nonc2N)cc1	0	0	0	11	0	0
CC(=O)NCCCNC(=S)NCCCN(Cc1ccc(Cl)cc1)c1ccc(Br)cn1	0	-	0	-	0	0
O=C(NCCc1ccc(F)cc1)C1CCC(=O)N(CC2CCCCC2)C1 (stereo not drawn)	0	-	0	-	0	0
CCCS(=O)(=O)NC(=O)C1(C)CCCN(C(=O)C2(c3ccc(Cl)cc3)CCCC2)C1 (stereo not drawn)	0	-	0	-	0	0
CCOc1ccc(-c2cc(C(=O)Nc3cccc(C(F)(F)F)c3)[nH]n2)c(C)c1	0	-	0	-	0	0
CCOc1ccc(C(=O)N[C@H](C(=O)N2CCN(c3ncccn3)CC2)C(C)C)cc1	0	-	0	-	0	0
COc1ccc(-c2ccc(CN3C(C(C)C)C(=O)N(Cc4cn(CCC5OCCO5)nn4)CCS3(=O)=O)cc2)cc1 (stereo not drawn)	0	-	0	-	0	0
C=CCC[C@@H](Cc1ccc(F)cc1)C(=O)OC[C@H](Cc1c[nH]c2ccccc12)NC(=O)[C@@H](CC=C)CC(=O)N[C@H](CO)Cc1ccccc1	0	0	0	15	0	0
COc1cccc(/C=N/NC(=O)C(=O)Nc2ccccc2OC(F)(F)C(F)F)c1O	35	0	0	0	0	0
CS(=O)(=O)N(CCc1ccccc1)CC(=O)NCc1ccc2c(c1)OCO2	0	0	0	0	0	0
O=[N+]([O-])c1ccc(CSc2ccc(S(=O)(=O)N3CCCCC3)cn2)cc1	0	0	0	0	0	0
CC(C)NC(=O)C1(C)CN(S(C)(=O)=O)CC(=O)N1C1CC1 (stereo not drawn)	0	-	-	-	-	-
CCn1c(C)nc2cc(C(=O)N/N=C(\C)c3ccc(N4CCOCC4)cc3)ccc21	0	0	0	0	0	0
CCc1ccc(NC(=O)C(C)OC(=O)c2ccc(NS(=O)(=O)c3ccc(C)c([N+](=O)[O-])c3)cc2)cc1 (stereo not drawn)	0	0	0	13	0	0
COc1ccc(NC(=O)c2cc(-c3cc(F)ccc3OC(C)C)n[nH]2)c(C)c1	0	-	0	-	0	0
COCCNC(=O)C1(C)CCN(C(=O)c2sc(-c3ccccc3)nc2C)C1 (stereo not drawn)	0	-	0	-	0	0
C=CCNc1nc(-c2sc(NC(=O)C(C)(C)C)nc2C)c(-n2cc(-c3ccccc3)nn2)s1	0	-	-	-	0	0
Cc1[nH]n(C(N)=S)c(=O)c1N=Nc1ccccc1C(F)(F)F	0	0	0	10.5	0	0
Cc1cc2nc(CO)[nH]c2cc1C	0	0	0	15	0	0
COc1cc(C(=O)N2C[C@H]3CC[C@H]2C3)ccc1OC1CCN(C(C)=O)CC1	0	0	0	13.1	0	0
Cc1c(C#N)c2n(c1C)CCCC(=O)N2	0	-	0	-	0	0
CCc1ccc(CN(C)CC(=O)Nc2ccccc2[N+](=O)[O-])cc1	0	0	0	19.1	0	0
Cc1onc(-c2ccccc2)c1C(=O)OCC(=O)Nc1cccc(Cl)c1	0	0	0	13	0	0
SMILES	SENP1 inh	Arr AP2 block	H9c2 protect	GRIN3A LBD mod	iPSC survival up	FAS-TE inh
CC(C)NC(=O)Nc1ccc2c(c1)C(=O)N([C@@H](C)CO)C[C@@H](C)[C@H](CN(C)Cc1ccccc1)OCCCC[C@H](C)O2	0	-	0	-	0	0
Oc1[nH]c2ccccc2c1N=Nc1nc(Nc2ccccc2)nc(N2CCOCC2)n1	0	0	0	0	0	0
CC(C)(C)Nc1nc(SCC(=O)Nc2ccccc2Cl)nc(N2CCOCC2)n1	0	0	0	17	0	0
CS(=O)(=O)N1CCN(c2ccccc2NC(=O)Nc2cccc(Cl)c2)CC1	0	0	0	12	0	0
O=C(NC(CSCc1ccccc1)C(=O)N/N=C/c1ccc(O)cc1O)c1ccc([N+](=O)[O-])cc1 (stereo not drawn)	0	0	0	15.8	0	0
COC(=O)c1ccc(NC(=O)Nc2ccc(F)c(Cl)c2)cc1	0	0	0	41	0	0
COc1ccc(NC(=O)C2Cc3c(-c4cccc(F)c4)ccnc3O2)cn1 (stereo not drawn)	0	-	0	-	0	0
CC(=O)NCCCOc1ccc([N+](=O)[O-])cc1Cl	0	0	0	10.3	0	0
Cc1cc(C(=O)N/N=C/c2cc(Br)ccc2OC(=O)c2ccccc2Cl)n[nH]1	0	0	51	0	0	0
COc1ccc(CNC(=O)COC(=O)c2c(NC(C)=O)sc(C)c2C)cc1OC	0	-	0	-	0	0
COc1cccc(/C=N/NC(=O)C(=O)NCc2cccnc2)c1O	0	0	79	0	0	0
COc1cc(-c2oc3cc(O)cc(O)c3c(=O)c2O[C@@H]2O[C@H](COC3O[C@@H](C)[C@H](O)[C@@H](O)[C@H]3O)[C@@H](O)[C@H](O)[C@H]2O)ccc1O (stereo partly drawn)	0	0	0	13	0	0
COc1ccc(OC)c(NC(=O)c2cc3ccccc3o2)c1	0	0	0	0	0	0
COCCN(CC(=O)Nc1cccc(C)c1C)C(=O)/C=C/c1ccc2c(c1)OCCO2	0	-	0	-	0	0
COc1ccc(C2(C)NC(=O)N(CC(=O)Nc3ccc(-c4nc5ccc(C)cc5s4)cc3)C2=O)cc1 (stereo not drawn)	0	0	0	0	0	0
CC(=O)NC(=S)Nc1ccccc1N1CCCCC1	0	0	0	13	0	0
COC(=O)c1cc(NC(=O)c2cc3ccccc3o2)cc(C(=O)OC)c1	0	0	89.2	0	0	0
O=C(Cn1[nH]c(=O)c2ccccc2c1=O)N1CCN(S(=O)(=O)c2ccc(Cl)cc2)CC1	0	0	74	0	0	0
Cc1cccc(C(O)c2ncc(-c3ccccc3)[nH]2)c1C (stereo not drawn)	0	-	0	-	0	0
O=C1NC[C@@H](CCCCN2C[C@H](Cc3ccc(O)cc3)N(Cc3ccccc3)C(=O)C2=O)N(CC2CCCCC2)C1=O	0	-	-	-	0	0
NC(=S)Nc1ccc(S(=O)(=O)c2ccc(NC(N)=S)cc2)cc1	0	0	0	23	0	0
CC(=NCCCn1ccnc1)c1c(-c2ccccc2)[nH]n(-c2nc3ccccc3s2)c1=O	0	0	59	0	0	0
CCn1nccc1NC(=O)c1csc([C@@H]2C[C@H](O)[C@@H](CO)O2)n1	0	-	0	-	0	0
C=CCSc1nc(Oc2ccccc2)c2sccc2n1	0	0	0	15.0	0	0
O=C(CSc1nc2ccccc2c(=O)[nH]1)N1CCCCC1	0	0	71	0	0	0
COc1ccc(OC)c(S(=O)(=O)NC(=O)C2(C)CCN2C(=O)Cc2ccccc2)c1 (stereo not drawn)	0	-	0	-	0	0
O=C(Nc1cccc(C2OCCCO2)c1)c1cccs1	0	0	0	21	0	0
N/C(=N\OC(=O)c1ccc2ccccc2c1)c1ccc(Br)cc1	0	0	0	24	0	0
